Source: PubChem BioAssay (several laboratories)
Sampled rows, rich in hits. Any-hit rate of the full collection: about 9.6%.
b-catenin transl: modulators of beta-catenin nuclear translocation | HeLa beta-catenin nuclear translocation, immunofluorescence imaging | AID 1665 | 0.3% of 190,000 active | nuclear translocation activity, % at 5 µM;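 active = nuclear translocation activity above 50% at 5 µM, with a well cell count of 50 or more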;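 note: per-cell ratio of nuclear to cytoplasmic median beta-catenin stain intensity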
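Signal – beta-catenin immunofluorescence imaging with DAPI · Test system – human HeLa cell line · Dosing – 5 µM primary single dose, 0.1% DMSO, 0.02–20 µM confirmation series · Measure – % activation, nuclear-to-cytoplasmic median beta-catenin signal ratio per cell · Incubation – 24 h compound exposure at 37°C, 5% CO2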
MT stabilizer: microtubule stabilizers in HeLa cells; HeLa tubulin immunostaining HCS, 24 h; share of cells brighter than vehicle mean+2SD; % tubulin-high responders, % at 10 µM; 0.83% of 200,000 active;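 active = plate Z-score above 3 for both tubulin-high and condensed-nucleus cell shares, with cell loss under 80%, at 10 µM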;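 note: anti alpha tubulin signal scored within the nucleus-defined area of each cell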
L major viab: reduces viability of Leishmania major promastigotes. resazurin fluorescence viability. inhibition, % at 10 µM. AID 1063. 9% of 200,000 active; in the data active = inhibition above about 50%;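 note: promastigotes grown with compound for 44 hours at 28 °C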
BaF3 tox: counter-screen for JAK2V617F inhibitors: parental Ba/F3 viability inhibitors | CellTiter-Glo ATP luminescence | inhibition, % at 5.6 µM | 1.1% of 220,000 active;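 active = inhibition above a per-campaign cutoff, the mean inhibition of all tested compounds plus 3 SD, cut at about 27% in these data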
APP 5UTR inh: APP translation inhibition. SH-SY5Y APP 5'UTR-luciferase reporter, luminescence. inhibition, % at 2 µM. 0.82% of 190,000 active. AID 1285;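 active = inhibition above a set limit, derived from the sample mean plus 3 SD, cut at about 45% in these data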
Ba/F3 V617F tox: lowers viability of Ba/F3 cells expressing EpoR and JAK2V617F; ATP luminescence; inhibition, % at 5.6 µM; 1.1% of 220,000 active; AID 1446;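 active = inhibition above the campaign mean plus 3 SD over all tested compounds, cut at about 24% in these data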;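 note: cytokine-independent growth of Ba/F3 cells driven by EpoR plus mutant JAK2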
Each line names hits and unclear results; the compound was inactive in the other large screens.

NC(=O)c1ccccc1NC(=O)Nc1cccc(Cl)c1Cl	L major viab 64.8
Cn1ccnc1SCC(=O)Nc1cccc(S(=O)(=O)N2CCCCC2)c1	none
Oc1c(C(Nc2nccs2)c2ccc(C(F)(F)F)cc2)ccc2cccnc12 (centres undefined)	L major viab 100, BaF3 tox 54, APP 5UTR inh 66, Ba/F3 V617F tox 60
Cc1cc(/C=C(\C#N)C(=O)NCc2ccco2)c(C)n1-c1cccnc1	none (no result: MT stabilizer, L major viab, APP 5UTR inh)
Cc1ccc(Cl)cc1N1CCN(C(=O)Cc2csc(Nc3nc(=S)[nH]c4ccccc34)n2)CC1	MT stabilizer 9.5
COC(=O)C1=CN(C)C=C(C(=O)OC)C1c1ccccc1Cl	none
Cc1cccc(CN2CCN(C(=O)c3ccccc3F)CC2)c1	none (no result: b-catenin transl)
COc1ccc(C(=O)N/C(=C\c2ccco2)C(=O)OCc2ccco2)cc1	none (no result: MT stabilizer, L major viab, APP 5UTR inh)
Cc1ccccc1-n1c(=O)c2c(n3cnnc13)-c1ccccc1CC21CCCCC1	none
CCN(Cc1ccccc1)C(=O)C1CCN(Cc2ccc(SC)cc2)CC1	L major viab 87.6
CC(C)CNC(=O)Cn1c(=O)c2c(ncn2CC(C)C)n(Cc2ccccc2)c1=O	none
COc1cccc2sc(Nc3nc(-c4ccncc4)cs3)nc12	b-catenin transl 55, MT stabilizer 23, BaF3 tox 83, APP 5UTR inh 94, Ba/F3 V617F tox 85
Cc1ccc2c(Cn3cc(C(F)(F)F)cc(Cl)c3=O)cc(=O)oc2c1	L major viab 52.5 (no result: b-catenin transl)
O=C1N(Cc2cccc(Cl)c2)C[C@@H]2C[C@@H](c3cccn3-c3cccnc3)N3CCC[C@@]123	none
OCCNC(=S)NCc1ccccc1	none (no result: MT stabilizer, L major viab, APP 5UTR inh)
C#CCSc1nc(N)c2c(n1)OC(N)=C(C#N)C2c1cccnc1 (centres undefined)	L major viab 76
OC(CNCc1ccc(-c2ccccc2)cc1)c1ccccc1 (centres undefined)	b-catenin transl 68, L major viab 99
COc1ccc(F)cc1S(=O)(=O)N1CC(C)CC(C)C1 (centres undefined)	none (no result: b-catenin transl)
CCN(Cc1ccccc1)C1CCN(Cc2ccc(SC)cc2)CC1	L major viab 84.9
O=C1CCCN1c1ccc(S(=O)(=O)Nc2ccc3c(c2)OCCO3)cc1	BaF3 tox 73, Ba/F3 V617F tox 82 (no result: b-catenin transl)
Cc1ccc(CNC(=O)CCc2ccc(S(=O)(=O)NC3CCCCC3)cc2)cc1	L major viab 73
Cc1cc(C)n(C(C[N+](=O)[O-])c2ccc(Cl)cc2)n1 (centres undefined)	L major viab 100
CCOC(=O)c1c(NC(=O)CSc2cccc[n+]2[O-])sc(C(=O)Nc2ccccc2)c1C	none
CCN1CCc2c(C#N)c(NCc3ccccc3)nc(N(CC)CC)c2C1	L major viab 97.7, BaF3 tox 49.7
O=[N+]([O-])c1cc(S(=O)(=O)C(F)(F)F)ccc1Sc1nc2ccccc2s1	L major viab 101
CCOC(=O)Cc1ccc(NC(=O)c2ccc(C(C)(C)C)cc2)cc1	APP 5UTR inh 71
Cc1ccc(C)c(NC(=O)C(Sc2nnc(-c3cccs3)o2)c2ccccc2)c1 (centres undefined)	BaF3 tox 72, Ba/F3 V617F tox 89
CC1CCCCN1C(=O)C(Cc1ccccc1)N1C(=O)C2CCCCC2C1=O (centres undefined)	L major viab 62
C/C(=N/NS(=O)(=O)c1ccc(Cl)cc1)c1cccc(NC(=O)c2ccc(Cl)cc2Cl)c1	L major viab 97 (no result: b-catenin transl)
CC1=NN(c2ccc(C)cc2C)C(=O)C1C(c1cccc(O)c1)C1C(=O)N(c2ccc(C)cc2C)N=C1C (centres undefined)	L major viab 56
Cc1onc(-c2c(Cl)cccc2Cl)c1C(=O)N1CCN(c2ncccn2)CC1	none
COc1ccc(Oc2nc(SC)nc3ccsc23)cc1	none (no result: b-catenin transl)
Cc1ccc(C)c(-n2c(-c3csc(C)c3C)n[nH]c2=S)c1	none
O=S(Cc1ccc(Cl)cc1)CC(O)(c1ccccc1)c1ccccc1 (centres undefined)	MT stabilizer 33
Oc1c(C(Nc2cccc(C(F)(F)F)c2)c2ccncc2)ccc2cccnc12 (centres undefined)	L major viab 100
COc1cccc(C(=O)NN2CC(O)=C(c3nc4ccccc4n3C)C2=N)c1	none
COC(=O)c1cc(Cl)c(NC(=O)/C=C/c2ccc(OC)cc2)cc1OC	MT stabilizer 25.6
CC(C)c1nc(-c2ccc([N+](=O)[O-])cc2)cs1	none
Cc1cc(C)c2oc(C(=O)Nc3ccc(S(=O)(=O)N4CCC(C)CC4)cc3)cc(=O)c2c1	L major viab 87.1
O=C(c1cccc(F)c1)N1CCC(N2CCCCCC2)CC1	L major viab 87 (no result: b-catenin transl)
O=C(O)c1ccc(N/N=C/c2ccc(-c3ccccc3)cc2)cc1	none
CC1(C)C(N(O)C(=O)Nc2ccc(Cl)cc2)N(c2ccc(Cl)cc2)C(=O)N1CC(=O)NN (centres undefined)	L major viab 100 (no result: b-catenin transl)
O=[N+]([O-])c1cc2cccnc2c2ncccc12	none (no result: MT stabilizer, L major viab, APP 5UTR inh)
CCOC(=O)C1(CCOC)CCN(Cc2nc(-c3cccs3)oc2C)CC1	none
Cc1ccc(OCCSc2nc3ncnc(N)c3[nH]2)cc1	none
CCc1ccc(C(=O)c2cnc3ccc(OC)cc3c2N2CCN(CC)CC2)cc1	L major viab 68.9
Cc1cc(C)c2nc(N3CCCN(C(=O)c4cnccn4)CC3)c(C#N)cc2c1	none
O=C(/C=C/c1cccs1)Nc1cccc(NC(=O)/C=C/c2cccs2)n1	L major viab 54.5
Cn1c(NCc2cc(Br)ccc2O)nc2ccccc21	none
CCn1c(C(=O)OC)cc2c1ccn2-c1ccc(F)cc1	none (no result: b-catenin transl)
OCC1(Cc2ccccc2)CCCN(C2CCCC2)C1 (centres undefined)	L major viab 61
NC(=O)C[n+]1cccc2ccccc21	none
O=C(CN1CCN(c2ccc(F)cc2)CC1)N1CCOCC1	none
COc1cc2c(cc1OC)CN(CCC(=O)c1ccc(Br)cc1)CC2	L major viab 61
COc1ccc2cc(C(C)c3nc4ccccc4c(=O)n3N)ccc2c1 (centres undefined)	none
CCOC(=O)C1CCCN(S(=O)(=O)Cc2ccccc2)C1 (centres undefined)	none
Cc1cccc(CSC(Nc2ccc(F)cc2)=C(C#N)C#N)c1	APP 5UTR inh 47.7
O=C1CCCC2=C1C(c1ccc(Cl)cc1)n1c(s/c(=C\c3ccc4ccncc4c3)c1=O)=N2 (centres undefined)	L major viab 98.3
CC(C)CCNC(=O)C(c1ccc(O)cc1)N(C(=O)C1COc2ccccc2O1)c1cccc(O)c1 (centres undefined)	none
COc1ccccc1NC(=O)CSc1nc2n[nH]c(C)c2c(=N)n1-c1ccccc1Cl	L major viab 64.8
COc1cc(OC)cc(-c2nc3nc(C)c(CCC(=O)NCC(OC)OC)c(C)n3n2)c1	none
Cn1c(SCC(=O)Nc2ccc3[nH]c(=O)[nH]c3c2)nnc1-c1ccc(F)cc1	none (no result: MT stabilizer, L major viab, APP 5UTR inh)
Cc1cccc(CN2CCN(C(=O)CCl)CC2)c1	L major viab 99.6
